Results pooled from the literature.
Compare with care: the assays were run in different laboratories.
Sample: plasma

SMILES	test system	conditions	Tmax
Cc1cc(Nc2ccc(S(F)(F)(F)(F)F)cc2)n2ccnc2n1	male Swiss mouse	oral, 100 mg/kg, single dose	30 min
CC(C)NC(=O)COc1cccc(-c2nc(Nc3ccc4[nH]ncc4c3)c3ccccc3n2)c1	male C57BL/6 mouse	oral, 100 mg/kg	≤ 120 min
CCc1cc(C(=O)NC)c2nccc(N3CCc4c(cc(Cn5ccnc5)cc4-c4cn(C)nc4C(F)(F)F)C3=O)c2c1	male CD-1 mouse	oral, 150 mg/kg	30 min
OC[C@H]1O[C@@H](c2ccc(Cl)c(Cc3ccc(O[C@H]4CCOC4)cc3)c2)[C@H](O)[C@@H](O)[C@@H]1O	CD-1 mouse	intravenous, 5 mg/kg	4.8 min
CC=Cc1ccc(O)c(OC)c1	mouse	intranasal, 100 mg/kg	5 min
Cc1ncsc1-c1ccc(CNC(=O)[C@@H]2C[C@@H](O)CN2C(=O)[C@@H](NC(=O)CCCCCCCCCCCC(=O)NCCCCC#Cc2cccc(-c3nn(-c4nc(C(=O)O)cs4)c(CC4CC4)c3Cc3ccc(S(N)(=O)=O)cc3)c2)C(C)(C)C)cc1	male Swiss mouse	intraperitoneal, 5 mg/kg, single dose	480 min
CN1CCC[C@H](CN2c3ccccc3Sc3ccccc32)C1.Cl	mouse	intraperitoneal, 32 mg/kg, single dose	60 min
CC(C)(C)c1cc(NC(=O)Nc2ccc(Oc3ccnc4[nH]c(=O)cnc34)cc2F)n(-c2ccccc2)n1	BALB/c mouse	oral, 10 mg/kg	30 min
C=CC(=O)N1CC2CC(n3nc(-c4ccc(C(=O)Nc5ccccn5)cc4)c4c(N)ncnc43)CC2C1 (centres unmarked)	SCID mouse	oral, 5 mg/kg	60 min
CCc1ccc(Cc2cc([C@@H]3O[C@H](CO)[C@@H](O)[C@H](O)[C@H]3O)cc3c2CCC3)cc1	male C57BL/6 mouse	oral, 3 mg/kg	30 min
O=C(c1nc2ccc(F)cc2[nH]1)c1c[nH]c2c(F)cccc12	female mouse	intraperitoneal, 6 mg/kg	~15 min
COc1ccc(CNc2c3c(nc4ccc(C#N)cc24)CCN(C(C)=O)C3)cc1Cl	mouse	intraperitoneal, 25 mg/kg	15 min
CS(=O)(=O)CCNCc1ccc(-c2ccc3ncnc(Nc4ccc(OCc5cccc(F)c5)c(Cl)c4)c3c2)o1	nude mouse	oral, 100 mg/kg, single dose	120 min
COc1cc(C(=O)N2CCC(N3CCN(C)CC3)CC2)ccc1Nc1ncc2c(n1)N(C)c1ccccc1C(=O)N2C	mouse	oral, 10 mg/kg	60 min
COc1nc(-c2cc(C)c(N[C@@H](C)c3ccc(F)cc3)nn2)ccc1-n1cnc(C)c1	male CD-1 mouse	intravenous, 1 mg/kg, single dose	4.98 min
CC(C)(C)c1ccc(O)c(CN(Cc2cc(C(C)(C)C)ccc2O)C2CCC(NC(N)=O)CC2)c1 (centres unmarked)	male C57BL/6 mouse	oral, 10 mg/kg, single dose	30 min
COc1cc(OC)c2nccc(N3CCc4c(cc(Cn5ccnc5)cc4-c4cn(C)nc4C(F)(F)F)C3=O)c2c1	male CD-1 mouse	oral, 50 mg/kg	42 min
